Assay results from ChEMBL document CHEMBL1134599, “Design and synthesis of [(2,3-dichlorophenyl)piperazin-1-yl]alkylfluorenylcarboxamides as novel ligands selective for the dopamine D3 receptor subtype” (J Med Chem, 2001).
pKi: −log10 of the molar value.

Tests used:
[1] = molecular target: T1, D(4) dopamine receptor (Homo sapiens, UniProt P21917); assay: Binding affinity at human dopamine receptor D4
T1 sequence (P21917 whole entry): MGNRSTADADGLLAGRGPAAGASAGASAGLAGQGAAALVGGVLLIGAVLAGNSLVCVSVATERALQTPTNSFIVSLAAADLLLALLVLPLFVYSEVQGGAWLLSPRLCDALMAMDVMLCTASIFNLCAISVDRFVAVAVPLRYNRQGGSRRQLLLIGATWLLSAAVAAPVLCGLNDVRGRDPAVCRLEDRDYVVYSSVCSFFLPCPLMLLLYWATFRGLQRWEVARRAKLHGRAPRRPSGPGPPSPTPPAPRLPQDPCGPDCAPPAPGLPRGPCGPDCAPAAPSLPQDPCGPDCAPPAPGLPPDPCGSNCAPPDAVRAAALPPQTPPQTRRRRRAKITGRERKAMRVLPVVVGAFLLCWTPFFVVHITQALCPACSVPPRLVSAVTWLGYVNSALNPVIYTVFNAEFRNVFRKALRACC
Procedure, shortened: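 Membranes from CHO cells expressing cloned human D4 receptor, prepared in HEPES buffer with protease inhibitors. Compounds tested at 0.1 nM–10 µM in duplicate with 0.1 nM [3H]YM-09151-2 and 40 µg protein, in 50 mM Tris pH 7.4 with 120 mM NaCl. Incubated 2 h at room temperature, then filtered and counted by scintillation. Nonspecific binding defined with 10 µM spiperone. Ki from IC50 by Cheng-Prusoff. 2–3 independent experiments.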

[2] = molecular target: D(3) dopamine receptor (Homo sapiens, UniProt P35462); assay: Binding affinity at dopamine receptor D3
[3] = molecular target: D(2) dopamine receptor (Homo sapiens, UniProt P14416); assay: Binding affinity at human dopamine receptor D2
Procedure, shortened: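 Membranes from CHO cells expressing cloned D2 receptor (labelled primate in methods). Compounds tested at 0.1 nM–10 µM in duplicate with 0.1 nM [3H]YM-09151-2 and 40 µg membrane protein. Buffer was 50 mM Tris pH 7.4 with 120 mM NaCl, bacitracin and aprotinin. Incubated 2 h at room temperature, then filtered on PEI-treated GF/C. Nonspecific binding defined with 10 µM spiperone. IC50 converted to Ki by Cheng-Prusoff. 2–3 independent experiments.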

[4] = Binding affinity at human dopamine receptor D2

Chain of D(3) dopamine receptor (P35462 whole entry): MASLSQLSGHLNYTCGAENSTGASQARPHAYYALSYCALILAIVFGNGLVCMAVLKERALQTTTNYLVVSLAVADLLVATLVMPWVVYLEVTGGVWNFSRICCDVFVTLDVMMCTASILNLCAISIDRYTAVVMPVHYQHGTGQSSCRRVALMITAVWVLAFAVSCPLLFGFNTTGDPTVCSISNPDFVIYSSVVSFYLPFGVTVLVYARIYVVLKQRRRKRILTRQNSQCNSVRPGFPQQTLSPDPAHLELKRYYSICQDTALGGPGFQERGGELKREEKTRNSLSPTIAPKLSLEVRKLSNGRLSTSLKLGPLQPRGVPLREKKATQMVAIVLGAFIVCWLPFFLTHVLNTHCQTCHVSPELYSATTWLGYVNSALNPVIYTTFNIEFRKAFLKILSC
Chain of D(2) dopamine receptor (P14416 whole entry): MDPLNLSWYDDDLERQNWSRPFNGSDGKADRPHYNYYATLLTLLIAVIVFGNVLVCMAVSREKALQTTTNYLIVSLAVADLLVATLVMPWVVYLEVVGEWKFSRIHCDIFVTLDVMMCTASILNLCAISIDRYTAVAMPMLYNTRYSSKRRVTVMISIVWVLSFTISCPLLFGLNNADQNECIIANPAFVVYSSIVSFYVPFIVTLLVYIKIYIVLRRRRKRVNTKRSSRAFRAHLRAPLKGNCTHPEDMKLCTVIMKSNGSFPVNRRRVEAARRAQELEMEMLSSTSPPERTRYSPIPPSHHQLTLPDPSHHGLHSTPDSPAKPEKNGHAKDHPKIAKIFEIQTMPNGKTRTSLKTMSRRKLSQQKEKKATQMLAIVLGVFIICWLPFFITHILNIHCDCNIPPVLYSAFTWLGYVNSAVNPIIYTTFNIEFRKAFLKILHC

| SMILES | pKi [1] | pKi [2] | pKi [3] | pKi [4] |
| --- | --- | --- | --- | --- |
| CN1C2CCC1CC(OC(c1ccc(F)cc1)c1ccc(F)cc1)C2 (stereo not given) [DIFLUOROBENZTROPINE] | – | 6.84 | – | – |
| CN1C2CCC1CC(OC(c1ccccc1)c1ccc(Cl)cc1)C2 (stereo not given) | 6.00 | 5.27 | 5.76 | – |
| Fc1ccc(C(O[C@H]2C[C@H]3CC[C@@H](C2)N3CCCCc2ccccc2)c2ccc(F)cc2)cc1 | 7.17 | 7.86 | 7.09 | – |
| Fc1ccc(C(OCCN2C3CCC2CC(OC(c2ccc(F)cc2)c2ccc(F)cc2)C3)c2ccc(F)cc2)cc1 (stereo not given) | 6.06 | 6.67 | 6.03 | – |
| C[C@@H]1CN(CCCn2c3ccc(Br)cc3c3cc(Br)cc(Br)c32)C[C@@H](C)N1 | – | < 5.10 | – | – |
| Fc1ccc(C(OC2CC3CCC(C2)N3Cc2cccc3ccccc23)c2ccc(F)cc2)cc1 (stereo not given) | 6.92 | 6.95 | 6.42 | – |
| Fc1ccc(C(OC2CC3CCC(C2)N3Cc2ccccc2)c2ccc(F)cc2)cc1 (stereo not given) | 6.19 | 7.20 | 6.88 | – |
| Fc1ccc(C(OCCOC2CC3CCC(C2)N3)c2ccc(F)cc2)cc1 (stereo not given) | < 5.40 | 5.60 | 5.95 | – |
| Fc1ccc(C(OC2CC3CCC(C2)N3Cc2ccc(Cl)c(Cl)c2)c2ccc(F)cc2)cc1 (stereo not given) | 6.46 | 6.56 | 6.20 | – |
| CCN(CC)CCOCCOC1(c2ccccc2)CCCC1 | – | 5.21 | – | – |
| CN1C2CCC1CC(OC1c3ccccc3Cc3ccccc31)C2 (stereo not given) | 6.27 | 6.71 | 6.17 | – |
| Fc1ccc(C(OC2CC3CCC(C2)N3Cc2cc3ccccc3[nH]2)c2ccc(F)cc2)cc1 (stereo not given) | 6.76 | 7.27 | 6.66 | – |
| O=C1c2ccccc2C(=O)N1CCCCN1CCN(c2cccc(Cl)c2Cl)CC1 | 6.43 | 8.39 | 6.92 | – |
| O=C(NCCCCN1CCN(c2cccc(Cl)c2Cl)CC1)c1ccc2c(c1)-c1ccccc1C2 | < 5.30 | 8.85 | 6.66 | – |
| CN1[C@@H]2CC[C@H]1C[C@@H](OC(c1ccc(Cl)cc1)c1ccc(Cl)cc1)C2 | – | 6.66 | – | – |
| C=CCN1C2CCC1CC(OC(c1ccc(F)cc1)c1ccc(F)cc1)C2 (stereo not given) | – | 6.89 | – | – |
| Clc1cccc(C(OC2CC3CCC(C2)N3CCCc2ccccc2)c2ccccc2)c1 (stereo not given) | 6.65 | 7.14 | 7.23 | – |

The next lines start with the values.

| pKi [1] | pKi [2] | pKi [3] | pKi [4] | SMILES |
| --- | --- | --- | --- | --- |
| < 5.40 | 5.40 | 6.74 | – | OC1CCc2c(c3ccccc3n2CCCN2CCN(c3ccccc3)CC2)C1 (stereo not given) |
| – | < 5.10 | – | – | C[C@@H]1CN(CCCn2c3ccccc3c3cc(N)ccc32)C[C@H](C)N1 |
| 5.73 | 8.85 | 7.05 | – | O=C(NCCCCN1CCN(c2cccc(Cl)c2Cl)CC1)c1cccc2c1-c1ccccc1C2=O |
| 6.10 | 6.37 | 6.33 | – | O=C(NCCCN1CCN(c2ccccc2)CC1)c1cccc2c1Cc1ccccc1-2 |
| – | < 5.10 | – | – | C[C@@H]1CN(CCCn2c3ccccc3c3ccccc32)C[C@H](C)N1C |
| 6.28 | 7.55 | 8.30 | – | O=C(NCCCCCN1CCN(c2cccc(Cl)c2Cl)CC1)c1cccc2c1-c1ccccc1C2=O |
| 5.86 | 6.37 | 6.11 | – | O=C(NCCCN1CCN(c2ccccc2)CC1)c1cccc2c1-c1ccccc1C2=O |
| 5.94 | 7.62 | 6.38 | – | O=C(NCCCN1CCN(c2cccc(Cl)c2Cl)CC1)C1c2ccccc2-c2ccccc21 |
| 5.66 | 6.47 | 6.22 | – | O=C(NCCCN1CCN(c2ccccc2)CC1)C1c2ccccc2-c2ccccc21 |
| – | < 5.10 | – | – | C[C@@H]1CN(CCCN(c2ccccc2)c2ccccc2)C[C@H](C)N1 |
| – | 5.62 | – | – | c1ccc(N2CCN(CCCn3c4ccccc4c4ccccc43)CC2)cc1 |
| < 5.30 | – | – | […] | O=C(NCCCCN1CCN(c2cccc(Cl)c2Cl)CC1)c1ccc2c(c1)-c1ccccc1-2 |
| 6.46 | 6.96 | 5.59 | – | O=C(NCCCN1CCN(c2cccc(Cl)c2Cl)CC1)c1ccc2c(c1)Cc1ccccc1-2 |
| – | < 5.10 | – | – | O=C(NCC1c2ccccc2-c2ccccc21)C1CCNCC1 |
| 6.98 | 8.11 | 7.96 | – | O=C1c2ccccc2C(=O)N1CCCCCN1CCN(c2cccc(Cl)c2Cl)CC1 |
| – | < 5.40 | – | – | Clc1ccccc1N1CCN(CCCn2c3ccccc3c3ccccc32)CC1 |
| 6.41 | 7.72 | 8.00 | – | O=C(NCCCCN1CCN(c2cccc(Cl)c2Cl)CC1)C1c2ccccc2-c2ccccc21 |
| – | < 5.30 | – | – | C[C@@H]1CN(CCCN(c2ccccc2)c2ccccc2)C[C@H](C)N1CCCc1ccccc1 |
| – | < 5.40 | – | – | C[C@@H]1CN(CCCn2c3ccccc3c3ccccc32)C[C@H](C)N1CCCc1ccccc1 |
| 6.17 | 5.84 | 6.08 | – | O=C(NCCCN1CCN(c2ccccc2)CC1)c1ccc2c(c1)Cc1ccccc1-2 |
| 5.40 | 7.44 | 6.29 | – | O=C(NCCCN1CCN(c2cccc(Cl)c2Cl)CC1)c1cccc2c1-c1ccccc1C2=O |
| 6.49 | 6.77 | 5.77 | – | O=C(NCCCN1CCN(c2cccc(Cl)c2Cl)CC1)c1cccc2c1Cc1ccccc1-2 |
